A short description of series [1]: Chiral HPLC analysis of zeaxanthin stereoisomers in tissues. Type of series: in vivo. The settings on record: Isx^−/−/Bco2^−/− mice on 250 mg/kg 3R,3′R-zeaxanthin diet.
The nature of series [2]: Light exposure experiment: zeaxanthin metabolites in eye and liver by HPLC. Type of series: in vivo. To be noted: albino Isx^−/−/Bco2^−/− mice, 250 mg/kg zeaxanthin, 4 weeks. The procedure, abridged: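 Albino mice were fed the 250 mg/kg or control diet for 4 weeks after weaning. Three groups were used: 24 h/day darkness (DC), a 12/12 h light/dark cycle (L/DC), or L/DC plus twice-weekly light stress from week 2 (LS). For light stress, mice were dark-adapted overnight, pupils were dilated with 1% tropicamide, and mice received 85,000 lux white light for 2 min. Whole eye and liver carotenoids were then quantified by HPLC.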

The subject of series [3] is albino Isx^−/−/Bco2^−/− mice. Put plainly: Electroretinography. The class given is in vivo. The settings on record: 250 mg/kg versus 0 mg/kg, 4 weeks.
Series [4] in a line: HPLC analysis of zeaxanthin content in fecal matter during dietary intervention. Type of series: in vivo, mice. To be noted: 50 mg/kg zeaxanthin supplementation, 28 days. In short, it runs like this: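 Mice were fed vitamin A-free diets starting at weaning. Feces were collected on days 0, 1, 2, 4, 7, 14, 21 and 28 of the 28-day intervention. Carotenoids were extracted from about 25 mg feces under dim red light (<600 nm). Zeaxanthin was quantified by HPLC.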

The nature of series [5]: Food intake and liver weight during zeaxanthin dietary intervention. The class given is in vivo. The settings on record: Bco2^−/− and Isx^−/−/Bco2^−/− mice, 0, 50, 250 mg/kg diet. The procedure, abridged:
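Male and female mice were placed on vitamin A-free diets after weaning at 4 weeks old, for 4 weeks. Zeaxanthin was given as water-soluble beadlets incorporated into the diet. Fresh diet was given weekly, and body weight was recorded then. Food consumption was the leftover food per cage divided by the number of mice in the cage. At study end, mice were anaesthetised and livers dissected and weighed.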

Series [6] concerns albino Isx^−/−/Bco2^−/− mice. Put plainly: Optical coherence tomography. The settings on record: 250 mg/kg versus 0 mg/kg, 4 weeks. The class given is in vivo.
The test system of series [7] is albino Isx^−/−/Bco2^−/− mice. Nature of the series: Skin colour phenotype of supplemented albino mice. The settings on record: 250 mg/kg zeaxanthin, 4 weeks, hypercarotenemia. The class given is in vivo. In short, it runs like this: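 Albino mice were fed a vitamin A-free diet containing 250 mg/kg zeaxanthin or no zeaxanthin (control) for 4 weeks, starting immediately after weaning. Skin colour of the ears, eyelids and nostrils was inspected and photographed.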

The format of series [8] is in vivo, mice. In short, it runs like this: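 Male and female mice were fed vitamin A-free diets for 4 weeks from weaning; the WT cohort received the 250 mg/kg diet. Tissues were weighed and snap-frozen at -80 °C. Carotenoids were extracted under dim red light from about 25 mg of intestinal segments, liver or eWAT, 100 uL serum, or one whole eye. Analysis was normal-phase silica HPLC with diode-array detection. Data are means ± SD, n=5 (eWAT: 3 females, 2 males); two-way ANOVA.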

`CC1=C(/C=C/C(C)=C/C=C/C(C)=C/C=C/C=C(C)/C=C/C=C(C)/C=C/C2=C(C)C[C@H](O)CC2(C)C)C(C)(C)C[C@H](O)C1` [3R, 3′S-zeaxanthin]: in series [1], the “presence in the eyes by chiral HPLC” value is given as “no peak with a retention time of 3R, 3′S-zeaxanthin was detected”.
Consider `CC1=CC(=O)CC(C)(C)C1/C=C/C(C)=C/C=C/C(C)=C/C=C/C=C(C)/C=C/C=C(C)/C=C/C1C(C)=CC(=O)CC1(C)C` (centres unmarked) [oxidized zeaxanthin, ε,ε-carotene 3, 3′-dione], for which, in series [2], the “concentration in the eyes of L/DC and LS groups compared to DC group” value is “increased”.
As to `CC1=C(/C=C/C(C)=C/C=C/C(C)=C/C=C/C=C(C)/C=C/C=C(C)/C=C/C2=C(C)C[C@@H](O)CC2(C)C)C(C)(C)C[C@H](O)C1` [zeaxanthin, 3R,3′R-zeaxanthin], the “ERG responses under photopic and scotopic conditions” value in series [3] is “normal responses”. The “fecal zeaxanthin excretion, Isx^−/−/Bco2^−/− versus Bco2^−/− mice” value in series [4] is listed as “excreted less zeaxanthin”. Also, the “effect on food intake” value in series [5] is on record as “did not affect food intake”. Besides, in series [5] (4 weeks), the “liver weight between dietary groups” value is recorded as “no significant difference in liver weight”. For the same compound, the “OCT: retinal morphology, supplemented versus non-supplemented mice” value in series [6] is “no differences in the stratification of the retinal layers”. Also, in series [2], the “total zeaxanthin or its oxidized form in liver between light treatment groups” value is “no light-dependent increase”. In series [2] (DC, L/DC, LS), the “ocular levels between different light groups” value is listed as “remained relatively constant”. Besides, in series [7], the “skin phenotype (ears, eyelids, nostrils)” value is “yellow skin color phenotype”. Further, in series [8] (50 mg zeaxanthin diet, Bco2^−/− and Isx^−/−/Bco2^−/− mice, 4 weeks), the “form of zeaxanthin detectable in liver” value is listed as “only the oxidized form of zeaxanthin became detectable”. Further, the “total zeaxanthin in eWAT, Isx^−/−/Bco2^−/− versus Bco2^−/− mice” value in series [8] (50 mg/kg or 250 mg/kg diet, 4 weeks) is “significantly higher amounts”. For the same compound, the “concentration of carotenoids in eWAT and eyes compared with kidney and serum” value in series [8] (50 mg/kg zeaxanthin, Bco2^−/− and Isx^−/−/Bco2^−/− mice) was “two-fold higher”. Also, the “amount of zeaxanthin in jejunum relative to other parts of the intestine” value in series [8] (WT mice, 250 mg/kg diet, 4 weeks, major metabolite parent compound) was “highest amount”.

Source of the values: publication PMC10250156 (Molecular Metabolism, 2023).
